Calls of active or inactive are those of the source.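 The calls were made as follows: active = compound whose fitted half-maximal concentration, rising or falling, is at most ten times its top tested dose; inconclusive = flat fit showing 30 to 70% decrease, or bad fit; inactive = the rest.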

Experimental findings from PubChem BioAssay AID588777 (Broad Institute, 2011) are described below.

Chain of Scavenger receptor class B member 1 (Mus musculus) (Q61009 whole entry, looked up): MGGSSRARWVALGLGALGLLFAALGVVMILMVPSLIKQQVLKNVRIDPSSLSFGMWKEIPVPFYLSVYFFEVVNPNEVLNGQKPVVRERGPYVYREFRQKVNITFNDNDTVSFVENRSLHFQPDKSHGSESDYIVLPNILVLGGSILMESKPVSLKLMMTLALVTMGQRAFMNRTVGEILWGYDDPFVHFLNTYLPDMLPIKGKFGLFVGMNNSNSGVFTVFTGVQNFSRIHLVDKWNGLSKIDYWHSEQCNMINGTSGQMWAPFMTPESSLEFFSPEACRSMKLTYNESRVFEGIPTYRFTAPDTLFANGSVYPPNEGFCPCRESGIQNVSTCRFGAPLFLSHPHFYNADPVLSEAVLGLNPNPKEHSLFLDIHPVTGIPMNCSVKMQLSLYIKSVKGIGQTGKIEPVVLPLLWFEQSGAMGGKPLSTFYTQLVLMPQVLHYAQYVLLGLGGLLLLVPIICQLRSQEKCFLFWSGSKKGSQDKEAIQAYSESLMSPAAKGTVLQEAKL

For one assay, the target named is Scavenger receptor class B member 1 (Mus musculus) (UniProt Q61009). As to the kind of experiment: Alexa488-HDL binding change at mSR-BI cells – ldlA[mSR-BI] cells, powder samples, orthogonal assay for SR-BI HDL uptake inhibitor project, dose response (AID 588777). Particulars: Alexa488-HDL binding fluorescence, 3 h. The method in brief:
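assay system = ldlA[mSR-BI] cells expressing murine scavenger receptor SR-BI | probe or stimulus = 10 µg/mL Alexa488-HDL | technique = bottom-read Alexa488 fluorescence | schedule = 3 h at 37 °C | dosing = test compounds across a multi-point dose series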
Turning to `CCOc1ccccc1/C=C/c1onc(C)c1S(=O)(=O)N1CCC(C(=O)NC(C)(C)C)CC1`, the AC50 – broadly, the midpoint of the concentration-response curve, whichever way the signal moves – was 11.3 µM.

Take `Cc1ccc(-c2nnc(N3CCC(C)CC3)c3ccccc23)cc1C`: the AC50 is 5.54 µM. Still for that read-out and setting: as for `COc1cccc(-c2csc(N3CCN(C(=S)Nc4cccc(Cl)c4)CC3)n2)c1`, the figure is 12 µM; as for `CC(C)NC(=O)Nc1cccc2c1O[C@H](CN(C)Cc1ccc(Cl)c(Cl)c1)[C@@H](C)CN([C@@H](C)CO)C2=O`, 9.96 µM. As to `Cc1cc(C)c2c(c1)NC(c1cc3c(cc1Br)OCO3)C1CC=CC21` (stereo not drawn), the AC50 is 8.25 µM.

On to `COc1ccc(OC)c(CCNC(=O)c2ccc3c(c2)N(Cc2ccc(F)cc2)CCS3)c1`, for which the AC50 was 6.52 µM. On the same count and under the same terms, the result for `Cc1cc(C)n(CC(=O)NC2CCCc3c2cnn3-c2ccc(C)c(C)c2)n1` (stereo not drawn) reads 0.0494 µM; that for `C[C@H]1CN([C@@H](C)CO)C(=O)c2cccc(NC(=O)Nc3ccccc3)c2O[C@@H]1CN(C)Cc1ccc(C(F)(F)F)cc1`, 19.4 µM; that for `C[C@@H]1CN([C@H](C)CO)C(=O)c2cc(NC(=O)Cc3cn(C)c4ccccc34)ccc2O[C@H]1CN(C)C(=O)Nc1ccc(F)cc1`, 1.93 µM. In the case of `C[C@H]1CN([C@@H](C)CO)C(=O)c2cc(NC(=O)Cc3cn(C)c4ccccc34)ccc2O[C@H]1CN(C)S(=O)(=O)c1ccc(F)cc1`, the concentration at half-maximal activity (AC50) was 25.4 µM. `C[C@@H]1CN([C@@H](C)CO)C(=O)c2cc(NC(=O)Cc3cn(C)c4ccccc34)ccc2O[C@@H]1CN(C)S(=O)(=O)c1ccc(F)cc1`: the half-maximal activity concentration (AC50) is 22.8 µM. As to `Cc1cc(C(=O)C(C)OC(=O)C2=NNC(=O)CC2)c(C)n1-c1ccc(OC(F)F)cc1` (stereo not drawn), the AC50 is 7.45 µM. On the same count and under the same terms, the result for `Nc1ccc(C(=O)Nc2ccc(-c3nc4ccc(NC(=O)c5ccc(N)cc5)cc4[nH]3)cc2)cc1` reads 4.55 µM; that for `CCc1sc(N2C(=O)C3C4CCC(C4=C(C)C)C3C2=O)nc1-c1ccccc1` (stereo not drawn), 0.441 µM; that for `C[C@H](CO)N1C[C@H](C)[C@H](CN(C)S(=O)(=O)c2ccc(F)cc2)Oc2ccc(NS(C)(=O)=O)cc2C1=O`, 21 µM.

As for `O=C(Nc1cccc(NC(=O)c2cc([N+](=O)[O-])ccc2Cl)n1)c1cc([N+](=O)[O-])ccc1Cl`, the AC50 is 5.11 µM. Regarding `O=C(Nc1ccc(Cl)cc1C(=O)c1ccc(Cl)cc1)c1cc(Br)ccc1NS(=O)(=O)c1ccc(Cl)cc1`, the AC50 is 21.7 µM.

On to `N#Cc1sc2nc(C3CC3)cc(-c3ccc(Cl)cc3)c2c1N`, for which the AC50 was 20.1 µM. For the compound `CCn1c(COc2c(C)cccc2C)nnc1SCC(=O)N1CCN(c2ccccc2)CC1`, the AC50 was 5.89 µM.

On to `COC(=O)c1cn(C(=O)c2cccc3ccccc23)c2ccccc12`, for which the AC50 was 23 µM. `C[C@@H]1CN([C@H](C)CO)C(=O)c2cc(NC(=O)Cc3cn(C)c4ccccc34)ccc2O[C@H]1CN(C)S(=O)(=O)c1ccc(Cl)cc1`: the half-maximal activity concentration (AC50) was 0.168 µM. Same read-out and setting: the result for `O=C(Nc1ccc(-c2nc3ccc(NC(=O)c4ccccc4)cc3[nH]2)cc1)c1ccccc1` reads 0.328 µM; that for `CC(C)OCCCNC(=O)c1ccc(C2SCC(=O)N2Cc2ccco2)cc1` (stereo not drawn), 16.5 µM.

`COc1ccc(-c2nnn(CC(=O)N(C3CCCCC3)C(C)C(=O)NC3CCCC3)n2)cc1OC` (stereo not drawn): the concentration at half-maximal activity (AC50) was 0.422 µM. Take `C[C@@H]1CN([C@H](C)CO)C(=O)c2cc(NC(=O)Cc3cn(C)c4ccccc34)ccc2O[C@H]1CN(C)S(=O)(=O)c1ccccc1`: the AC50 was 8.36 µM. As to `C[C@H]1CN([C@@H](C)CO)C(=O)c2cccc(NC(=O)Nc3ccccc3)c2O[C@@H]1CN(C)Cc1ccc(Cl)c(Cl)c1`, the AC50 is 1.79 µM. Consider `O=C(Nc1ccc(-c2nc3cc(NC(=O)c4ccccc4Cl)ccc3o2)cc1)c1ccccc1Cl`, for which the AC50 is 0.0819 µM.

For `C[C@@H]1CN([C@H](C)CO)C(=O)c2cc(NC(=O)Cc3cn(C)c4ccccc34)ccc2O[C@H]1CN(C)S(C)(=O)=O`, the AC50 is 25 µM. For `COc1ccc([C@H]2CC(=O)C=C(c3cccc4c3sc3ccccc34)C2)cc1OC`, the AC50 was 2.28 µM. With `C[C@H]1CN([C@@H](C)CO)C(=O)c2cccc(NC(=O)Nc3ccc(F)cc3)c2O[C@@H]1CN(C)Cc1ccc(Cl)c(Cl)c1`, the AC50 was 0.533 µM. Same read-out and setting: the result for `C[C@@H]1CN([C@@H](C)CO)C(=O)c2cc(NC(=O)Cc3cn(C)c4ccccc34)ccc2O[C@H]1CN(C)S(=O)(=O)c1ccc(F)cc1` reads 10.2 µM; that for `C[C@@H]1CN([C@H](C)CO)C(=O)c2cc(NC(=O)Cc3cn(C)c4ccccc34)ccc2O[C@H]1CN(C)S(=O)(=O)c1ccc(F)cc1`, 2.06 µM; that for `C[C@@H]1CN([C@H](C)CO)C(=O)c2cc(NC(=O)Cc3cn(C)c4ccccc34)ccc2O[C@@H]1CN(C)S(=O)(=O)c1ccc(F)cc1`, 21.5 µM.

With `C[C@H](CO)N1C[C@H](C)[C@H](CN(C)S(=O)(=O)c2ccc(F)cc2)Oc2ccc(NC(=O)Cc3cn(C)c4ccccc34)cc2C1=O`, the AC50 is 30.9 µM. Consider `CCOc1ccc(NC(=O)CN2CCN(CC(=O)Nc3cc(OC)cc(OC)c3)CC2)cc1`, for which the AC50 was 0.128 µM. As for `CCOC(=O)N1CCC(NC(=O)c2ccc3c(c2)N(Cc2ccc(F)cc2)CCS3)CC1`, the AC50 is 2.4 µM. For `O=C(Nc1ccc(-c2nc3ccc(NC(=O)c4ccccc4[N+](=O)[O-])cc3[nH]2)cc1)c1ccccc1[N+](=O)[O-]`, the AC50 was 0.0549 µM. Consider `O=C(Nc1ccc(-c2nc3cc(NC(=O)c4ccc(NC(=O)c5cccc6ccccc56)cc4)ccc3[nH]2)cc1)c1ccc(NC(=O)c2cccc3ccccc23)cc1`, for which the AC50 is less than 0.015 µM. As for `CCOC(=O)Nc1cccc(NC(=O)c2cc(OC)cc(OC)c2)c1`, the AC50 is 2.27 µM. Take `Cc1ccccc1NC(=O)NCC1CCN(c2ccc(S(=O)(=O)N3CCOCC3)cc2)CC1`: the AC50 is 3.98 µM. For `CC(C)(C)NC(=O)N1CCN(c2ncccc2C(F)(F)F)CC1`, the AC50 is 7.61 µM. Still for that read-out and setting: as for `C[C@H]1CN([C@@H](C)CO)C(=O)c2cccc(NC(=O)Nc3ccccc3)c2O[C@@H]1CN(C)Cc1ccccc1`, the figure is 13.8 µM. Consider `CCc1cc2cc3c(cc2nc1SCC(=O)OC(C)C)OCO3`, for which the AC50 was 1.48 µM. `O=C(Nc1cc(Cl)ccc1Cl)c1cc(Br)ccc1NS(=O)(=O)c1ccc(Cl)c([N+](=O)[O-])c1`: the AC50 is 4.23 µM. As to `CC(OC(=O)c1cccc(NS(C)(=O)=O)c1)C(=O)Nc1ccc(N2CCOCC2)cc1` (stereo not drawn), the AC50 was 4.47 µM. `Cc1cc(SC(C)C(=O)Nc2ncc(Cl)cc2Cl)nc2ccccc12` (stereo not drawn): the AC50 is 6.84 µM.

Staying with this assay, now noted: Alexa488-HDL binding fluorescence, 3 h, at 11 µM (top of the series).
Regarding `C[C@H](CO)N1C[C@H](C)[C@@H](CN(C)S(=O)(=O)c2ccc(F)cc2)Oc2ccc(NC(=O)Cc3cn(C)c4ccccc34)cc2C1=O`, the “activity change, either direction” value is “inactive”.

Staying with this assay, now noted: Alexa488-HDL binding fluorescence, 3 h, at 35 µM (top of the series).
Take `C[C@H](CO)N1C[C@H](C)[C@H](CN(C)S(=O)(=O)c2ccc(F)cc2)Oc2ccc(NC(=O)CCC(F)(F)F)cc2C1=O`: the “activity change, either direction” value was “inactive”. The same measure, in the same setting: the result for `O=C(Nc1ccccc1)c1ccccc1NS(=O)(=O)c1ccc(Cl)cc1` reads “inactive”; that for `O=C(Nc1cc(Cl)ccc1Cl)c1cc(Cl)ccc1NS(=O)(=O)c1ccc(Cl)c([N+](=O)[O-])c1`, “inactive”. Regarding `CCC(=O)N1CCc2cc(-c3csc(NC(=O)c4ccco4)n3)ccc21`, the “activity change, either direction” value is “inactive”. Take `O=C(Nc1ccc(-c2nc3ccc(NC(=O)c4ccc(Cl)cc4)cc3[nH]2)cc1)c1ccc(Cl)cc1`: the “activity change, either direction” value is “inactive”. As for `O=C(Nc1cc(C(F)(F)F)ccc1Cl)c1ccccc1NS(=O)(=O)c1ccc(Cl)cc1`, the “activity change, either direction” value was “inactive”. For `C[C@H]1CN([C@@H](C)CO)C(=O)c2cccc(NC(=O)Nc3ccccc3)c2O[C@@H]1CN(C)S(C)(=O)=O`, the “activity change, either direction” value is “inactive”. As for `C[C@H]1CN([C@@H](C)CO)C(=O)c2cc(NC(=O)Nc3ccccc3)ccc2O[C@@H]1CN(C)Cc1ccc(Cl)c(Cl)c1`, the “activity change, either direction” value is “inactive”. For the compound `C[C@H]1CN([C@@H](C)CO)C(=O)c2cccc(NS(C)(=O)=O)c2O[C@@H]1CN(C)Cc1ccc(Cl)c(Cl)c1`, the “activity change, either direction” value was “inactive”.

Regarding `O=C(Nc1ccc(-c2nc3cc(NC(=O)c4ccccc4[N+](=O)[O-])ccc3o2)cc1)c1ccccc1[N+](=O)[O-]`, the “activity change, either direction” value was “inactive”.

The assay is the same for the next values; noted with them: Alexa488-HDL binding fluorescence, 3 h, at 68 µM (top of the series).
Consider `Cc1ccc2oc(-c3cccc(NC(=O)c4cc(-n5cnnc5)ccc4Cl)c3)nc2c1`, for which the “activity change, either direction” value is “inactive”.
